Reference: article PMC7482441 (Pharmacological Research, 2020)

How the values were obtained:
[1] = Population PK / non-compartmental analysis of plasma Rimeporide in DMD boys; assay type: in vivo, human; details: for half-life: male, human, plasma, po
Method in brief: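 Sparse plasma sampling: Day 1 pre-dose, 0.5–1, 1–2, 2.5–3.5 and ~6 h post-dose; Day 28 at 0.5–1 and ~6 h. Drug was quantified by a validated LC–MS/MS method. A 3-compartment population model with absorption and first-order elimination was fitted in NONMEM, pooled with healthy-volunteer and heart-failure data.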

UMX 101 hamsters = details: lifelong preventive treatment; cited from earlier work
[2] = tested on: TR (Transferrin receptor); assay: Circulating biomarker, baseline vs 4-week treatment; assay type: in vivo, human; details: 20 DMD patients, OLink, p-value 3.0e-6, FDR 0.0004
mdx mice = details: short and long term studies in mdx mice; cited from earlier work
IGFBP1 = assay: Circulating biomarker, baseline vs 4-week treatment; assay type: in vivo, human; details: 20 DMD patients, OLink, p-value 1.7e-8, FDR 4e-6
CCL15 = assay: as above; assay type: in vivo, human; details: 20 DMD patients, OLink, p-value 0.0003, FDR 0.17
FAS = assay: as above; assay type: in vivo, human; details: 20 DMD patients, OLink, p-value 0.0007, FDR 0.24
skeletal muscle = assay: NMRI of skeletal muscle; assay type: in vivo, human; details: dose escalation, 4-week treatment
Method in brief: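 NMRI of both lower limbs was acquired locally at baseline and week 4 of oral treatment (50–300 mg TID, 4 ascending-dose cohorts). Indices were water T2 and fat fraction in skeletal muscle. Descriptive statistics were produced per cohort.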

IGFBP6 = assay: Circulating biomarker, baseline vs 4-week treatment; assay type: in vivo, human; details: 20 DMD patients, OLink, p-value 0.0044, FDR 0.89
[3] = tested on: sodium-proton exchanger isoform 1 (NHE-1); details: cited from earlier work
TNFα = assay: Circulating biomarker, baseline vs 4-week treatment; assay type: in vivo, human; details: 20 DMD patients, Luminex, p-value 0.0009, FDR 0.24
[4] = tested on: CK MM (Creatine Kinase MM isoform); assay: as above; assay type: in vivo, human; details: 20 DMD patients, Electrophoresis, p-value 0.0009, FDR 0.24
SCGB3A2 = assay: as above; assay type: in vivo, human; details: 20 DMD patients, OLink, p-value 1.3e-5, FDR 0.001
MCP1 = assay: as above; assay type: in vivo, human; details: 20 DMD patients, OLink, p-value 0.0016, FDR 0.39

For `[H]/N=C(\N)NC(=O)c1cc(S(C)(=O)=O)c(S(C)(=O)=O)cc1C` [Rimeporide], the “TAT (time above 500 ng/ml over 24 h)” value ([1]; Cohort 1, 150 to 225 mg daily oral, Day 1, mean, N 5) was 6.6 h, the “TAT (time above 500 ng/ml over 24 h)” value ([1]; Cohort 1, 150 to 225 mg daily oral, Day 28, mean, N 4) was 8.4 h and the “TAT (time above 500 ng/ml over 24 h)” value ([1]; Cohort 2, 300 to 450 mg daily oral, Day 1, mean, N 5) was 17 h. For the same compound, the “TAT (time above 500 ng/ml over 24 h)” value ([1]; Cohort 2, 300 to 450 mg daily oral, Day 28, mean, N 5) was 15 h, the “TAT (time above 500 ng/ml over 24 h)” value ([1]; Cohort 3, 450 to 600 mg daily oral, Day 1, mean, N 5) was 18 h and the “TAT (time above 500 ng/ml over 24 h)” value ([1]; Cohort 3, 450 to 600 mg daily oral, Day 28, mean, N 5) was 16 h. The “TAT (time above 500 ng/ml over 24 h)” value ([1]; Cohort 4, 600 to 900 mg daily oral, Day 1, mean, N 5) was 19.0 h, the “TAT (time above 500 ng/ml over 24 h)” value ([1]; Cohort 4, 600 to 900 mg daily oral, Day 28, mean, N 5) was 18 h and the “dose linearity of PK” value ([1]; DMD patients) was “dose linear”. The accumulation with time ([1]; DMD patients, repeated dosing 4 weeks) was “no sign of any accumulation”, the “effect of fed condition on AUC24” value ([1]; fed condition) was “no impact” and the “effect of fed condition on Cmax” value ([1]; fed condition) was “decrease”. For the same compound, the “exposure in children compared to healthy adults” value ([1]; in vivo) was “slightly higher exposure than in adults”, the half-life ([1]; T1/2, Cohort 3, 450 to 600 mg daily oral, Day 1, mean, N 5) was 3.9 h and the half-life ([1]; T1/2, Cohort 3, 450 to 600 mg daily oral, Day 28, mean, N 5) was 3.76 h. For the same compound, the half-life ([1]; T1/2, Cohort 4, 600 to 900 mg daily oral, Day 1, mean, N 5) was 3.9 h, the half-life ([1]; T1/2, Cohort 4, 600 to 900 mg daily oral, Day 28, mean, N 5) was 3.75 h and the “time post dose at which Cmax occurred” value ([1]; oral immediate release capsules, Days 1 and 28) was 1 to 2 h. The mortality (UMX 101 hamsters) was “dramatic reduction in mortality”, the “TR: Term (TRT, linear mixed effect model, Day 28 vs Day 0)” value [2] was 0.5252 and the “effects in skeletal and cardiac muscles” value (mdx mice) was “potent anti-inflammatory and anti-fibrotic effects”. For the same compound, the “IGFBP1: Term (TRT, linear mixed effect model, Day 28 vs Day 0)” value (IGFBP1) was −2.7123, the “CCL15: Term (TRT, linear mixed effect model, Day 28 vs Day 0)” value (CCL15) was −0.4489 and the “FAS: Term (TRT, linear mixed effect model, Day 28 vs Day 0)” value (FAS) was −0.2823. The “NMRI indices in skeletal muscle” value (skeletal muscle) was “No notable change”, the “IGFBP6: Term (TRT, linear mixed effect model, Day 28 vs Day 0)” value (IGFBP6) was −0.3144 and the NHE-1 inhibition [3] was “potent and selective inhibitor”. For the same compound, the “TNFα: Term (TRT, linear mixed effect model, Day 28 vs Day 0)” value (TNFα) was −0.1726, the “CK MM: Term (TRT, linear mixed effect model, Day 28 vs Day 0)” value [4] was −0.3886 and the “SCGB3A2: Term (TRT, linear mixed effect model, Day 28 vs Day 0)” value (SCGB3A2) was −0.5466. For the same compound, the “MCP1: Term (TRT, linear mixed effect model, Day 28 vs Day 0)” value (MCP1) was −0.5675.
